Data from PMC10949176 (Clinical and Translational Science, 2024).
pEC50, pIC50, pKi: −log10 of the molar value. Values joined by “and” are separate entries in the source; they are usually repeats but may differ in a detail not shown here. Identical values can stand only once. “Also recorded” adds a separate entry of the source. Values belong to the compound of their own block, whether it stands above or below them.

Assays:
UGT1A1 = UGT1A1 (Homo sapiens, UniProt P22309); test: UGT inhibition in suspension human hepatocytes; assay type: cell-based; conditions: UGT1A1, β‐Estradiol 3 μM, unbound
UGT1A3 = UGT1A3 (Homo sapiens, UniProt P35503); test: UGT inhibition in suspension human hepatocytes; assay type: cell-based; conditions: read-out: Ki,u HHEPs; UGT1A3, CDCA 2 μM, unbound
UGT1A4 = UGT1A4 (Homo sapiens, UniProt P22310); test: UGT inhibition in suspension human hepatocytes; assay type: cell-based; conditions: read-out: Ki,u HHEPs; UGT1A4, TFP 1 μM, unbound
UGT1A6 = UGT1A6 (Homo sapiens, UniProt P19224); test: UGT inhibition in suspension human hepatocytes; assay type: cell-based; conditions: UGT1A6, Serotonin 1715 μM, unbound
UGT1A9 = UGT1A9 (Homo sapiens, UniProt O60656); test: UGT inhibition in suspension human hepatocytes; assay type: cell-based; conditions: read-out: Ki,u HHEPs; UGT1A9, Propofol 10 μM, unbound
UGT2B7 = UGT2B7 (Homo sapiens, UniProt P16662); test: UGT inhibition in suspension human hepatocytes; assay type: cell-based; conditions: read-out: Ki,u HHEPs; UGT2B7, Zidovudine 100 μM, unbound
UGT2B15 = UGT2B15 (Homo sapiens, UniProt P54855); test: UGT inhibition in suspension human hepatocytes; assay type: cell-based; conditions: read-out: Ki,u HHEPs; UGT2B15, Oxazepam 10 μM, unbound
recombinant SULT1A1 = test: Recombinant SULT inhibition by ABT, SULT1A1; assay type: biochemical; conditions: 1 mM ABT, raloxifene probe substrate, data not shown
recombinant SULT1A3 = test: Recombinant SULT inhibition by ABT, SULT1A3; assay type: biochemical; conditions: 1 mM ABT, raloxifene probe substrate, data not shown
recombinant SULT1B1 = test: Recombinant SULT inhibition by ABT, SULT1B1; assay type: biochemical; conditions: 1 mM ABT, raloxifene probe substrate, data not shown
recombinant SULT1C2 = test: Recombinant SULT inhibition by ABT, SULT1C2; assay type: biochemical; conditions: 1 mM ABT, raloxifene probe substrate, data not shown
recombinant SULT1C4 = test: Recombinant SULT inhibition by ABT, SULT1C4; assay type: biochemical; conditions: 1 mM ABT, raloxifene probe substrate, data not shown
recombinant SULT1E1 = test: Recombinant SULT inhibition by ABT, SULT1E1; assay type: biochemical; conditions: 1 mM ABT, raloxifene probe substrate, data not shown
SULT2A1 [1] = target: T1, SULT2A1 (Homo sapiens, UniProt Q06520); test: Recombinant SULT inhibition by ABT, SULT2A1; assay type: biochemical; conditions: 1 mM ABT, raloxifene probe substrate, data not shown
T1 sequence (Q06520 1-285): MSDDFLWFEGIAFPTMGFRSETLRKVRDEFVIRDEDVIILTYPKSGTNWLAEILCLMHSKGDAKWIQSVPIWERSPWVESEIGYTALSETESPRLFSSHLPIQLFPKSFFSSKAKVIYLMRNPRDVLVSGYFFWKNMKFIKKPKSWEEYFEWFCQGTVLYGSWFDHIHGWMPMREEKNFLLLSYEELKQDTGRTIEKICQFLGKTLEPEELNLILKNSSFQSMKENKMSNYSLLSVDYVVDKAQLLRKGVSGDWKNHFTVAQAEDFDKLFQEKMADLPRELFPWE

recombinant SULT2B1 = test: Recombinant SULT inhibition by ABT, SULT2B1; assay type: biochemical; conditions: 1 mM ABT, raloxifene probe substrate, data not shown
[2] = test system: palbociclib intrinsic clearance in Hμrel co‐culture hepatocytes; test: Impact of ARV-471 on intrinsic clearance of palbociclib in Hμrel; assay type: in vitro ADME, human; conditions: at ~3 μM ARV‐471
SULT2A1 [3] = target: T1, SULT2A1; test: ARV-471 inhibition of recombinant SULT2A1; assay type: biochemical; conditions: rSULT2A1 IC50 (DHEAS formation)
In short: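 Recombinant human SULT2A1 incubated with varying test compound concentrations. Read-out was formation of DHEAS, with IC50 derived from the concentration response. Mean of three.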

SULT2A1 [4] = target: T1, SULT2A1; test: ARV-471 inhibition of SULT2A1 in Hμrel; assay type: cell-based; conditions: Hμrel IC50 (DHEAS formation, SULT2A1), Hμrel model
In short: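 Hμrel co-culture of mixed-gender, five-donor pooled hepatocytes, acclimated 24 h at 37°C, 5% CO₂, exposed to varying test compound concentrations. […] DHEAS formation was measured and IC50 derived. Mean of three.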

palbociclib sulfation = test: Formation of palbociclib sulfate in Hμrel with ARV-471; assay type: cell-based, human
CYP3A = CYP3A activity in Hμrel with ARV-471; assay type: cell-based, human
[5] = test system: palbociclib metabolic pathways in co‐culture human hepatocyte models; assay type: in vitro ADME
[6] = ref https://endpts.com/arvinas‐reports‐delay‐for‐pfizer‐partnered‐protein‐degradation‐program/, cited from earlier work
[7] = test system: CYP3A4 mRNA (marker of PXR); test: mRNA induction in sandwich cultured hepatocytes; assay type: cell-based, human; conditions: RIS qualified donor HH1103, sandwich cultured hepatocytes, 48 h
[8] = Preliminary reaction phenotyping of palbociclib in hepatocytes; assay type: in vitro ADME; conditions: novel approach (manuscript under preparation)
[9] = test system: CYP2B6 mRNA (marker of CAR); test: mRNA induction in sandwich cultured hepatocytes; assay type: cell-based, human; conditions: RIS qualified donor HH1103, sandwich cultured hepatocytes, 48 h
[10] = Hμrel, 1'hydroxylation of midazolam

Sequence of UGT1A3 (P35503 29-534): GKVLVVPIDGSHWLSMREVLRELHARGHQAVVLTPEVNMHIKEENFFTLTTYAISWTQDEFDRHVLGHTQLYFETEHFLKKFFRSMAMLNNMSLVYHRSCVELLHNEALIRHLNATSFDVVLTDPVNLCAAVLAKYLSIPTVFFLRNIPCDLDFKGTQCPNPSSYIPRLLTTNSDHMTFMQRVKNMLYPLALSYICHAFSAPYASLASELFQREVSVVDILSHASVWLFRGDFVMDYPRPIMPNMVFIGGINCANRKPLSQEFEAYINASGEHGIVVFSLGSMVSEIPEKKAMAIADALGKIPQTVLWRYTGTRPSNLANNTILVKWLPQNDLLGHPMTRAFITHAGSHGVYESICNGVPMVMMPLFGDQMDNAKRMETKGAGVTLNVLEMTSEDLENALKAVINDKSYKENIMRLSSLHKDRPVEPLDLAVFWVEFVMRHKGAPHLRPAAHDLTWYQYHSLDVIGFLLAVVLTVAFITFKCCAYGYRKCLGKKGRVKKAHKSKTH
Sequence of UGT2B7 (P16662 24-529): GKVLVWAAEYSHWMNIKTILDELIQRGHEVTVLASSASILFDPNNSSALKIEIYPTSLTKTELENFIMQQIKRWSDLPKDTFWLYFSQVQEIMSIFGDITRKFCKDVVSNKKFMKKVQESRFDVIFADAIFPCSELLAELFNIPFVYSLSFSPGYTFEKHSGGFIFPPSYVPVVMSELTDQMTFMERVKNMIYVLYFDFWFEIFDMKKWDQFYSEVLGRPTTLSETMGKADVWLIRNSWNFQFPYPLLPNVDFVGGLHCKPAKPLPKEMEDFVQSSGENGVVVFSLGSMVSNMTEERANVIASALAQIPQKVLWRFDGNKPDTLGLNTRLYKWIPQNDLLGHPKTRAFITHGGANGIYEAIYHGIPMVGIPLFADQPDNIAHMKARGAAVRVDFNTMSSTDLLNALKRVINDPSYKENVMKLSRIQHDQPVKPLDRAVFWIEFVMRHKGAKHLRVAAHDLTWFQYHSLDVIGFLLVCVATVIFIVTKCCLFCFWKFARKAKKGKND
Sequence of UGT1A4 (P22310 29-534): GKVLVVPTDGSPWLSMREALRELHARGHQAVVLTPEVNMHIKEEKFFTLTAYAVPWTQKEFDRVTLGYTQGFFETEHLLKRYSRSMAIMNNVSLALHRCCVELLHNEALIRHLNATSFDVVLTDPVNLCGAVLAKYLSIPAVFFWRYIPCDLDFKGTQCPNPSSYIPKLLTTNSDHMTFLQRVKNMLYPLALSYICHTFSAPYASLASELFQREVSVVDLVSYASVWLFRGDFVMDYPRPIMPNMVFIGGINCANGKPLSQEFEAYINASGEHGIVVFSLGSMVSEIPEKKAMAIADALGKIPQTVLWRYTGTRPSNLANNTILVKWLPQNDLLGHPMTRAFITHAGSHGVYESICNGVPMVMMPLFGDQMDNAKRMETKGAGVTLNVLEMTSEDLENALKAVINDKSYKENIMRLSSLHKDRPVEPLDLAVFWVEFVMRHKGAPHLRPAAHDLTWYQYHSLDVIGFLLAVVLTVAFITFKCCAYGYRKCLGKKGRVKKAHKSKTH
Sequence of UGT2B15 (P54855 24-530): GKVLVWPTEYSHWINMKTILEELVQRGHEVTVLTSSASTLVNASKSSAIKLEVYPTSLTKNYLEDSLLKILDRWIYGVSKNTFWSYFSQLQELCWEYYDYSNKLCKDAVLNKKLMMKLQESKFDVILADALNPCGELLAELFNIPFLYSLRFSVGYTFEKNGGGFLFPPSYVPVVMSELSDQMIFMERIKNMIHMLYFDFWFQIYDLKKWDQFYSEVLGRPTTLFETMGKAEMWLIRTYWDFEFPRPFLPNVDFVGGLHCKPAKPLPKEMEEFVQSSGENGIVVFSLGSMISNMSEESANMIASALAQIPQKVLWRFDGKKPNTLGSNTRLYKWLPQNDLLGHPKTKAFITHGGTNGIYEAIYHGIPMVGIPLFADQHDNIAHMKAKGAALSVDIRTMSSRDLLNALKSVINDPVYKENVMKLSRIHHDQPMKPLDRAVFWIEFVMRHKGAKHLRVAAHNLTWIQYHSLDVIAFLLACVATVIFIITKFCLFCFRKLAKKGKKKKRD
Sequence of UGT1A1 (P22309 26-533): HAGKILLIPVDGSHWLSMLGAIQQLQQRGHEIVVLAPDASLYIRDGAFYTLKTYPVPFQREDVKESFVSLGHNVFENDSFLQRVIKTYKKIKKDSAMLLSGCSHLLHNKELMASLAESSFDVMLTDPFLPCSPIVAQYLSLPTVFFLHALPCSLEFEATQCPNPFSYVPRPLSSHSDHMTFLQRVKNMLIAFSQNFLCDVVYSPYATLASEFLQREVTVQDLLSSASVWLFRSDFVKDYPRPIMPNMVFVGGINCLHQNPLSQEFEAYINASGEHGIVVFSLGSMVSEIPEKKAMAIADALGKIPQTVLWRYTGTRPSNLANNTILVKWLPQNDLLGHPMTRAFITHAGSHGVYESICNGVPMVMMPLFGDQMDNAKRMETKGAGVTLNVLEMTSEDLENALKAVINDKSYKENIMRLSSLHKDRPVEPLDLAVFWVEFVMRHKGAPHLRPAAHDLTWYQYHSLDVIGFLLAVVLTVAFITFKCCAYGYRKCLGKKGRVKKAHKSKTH
Sequence of UGT1A9 (O60656 26-530): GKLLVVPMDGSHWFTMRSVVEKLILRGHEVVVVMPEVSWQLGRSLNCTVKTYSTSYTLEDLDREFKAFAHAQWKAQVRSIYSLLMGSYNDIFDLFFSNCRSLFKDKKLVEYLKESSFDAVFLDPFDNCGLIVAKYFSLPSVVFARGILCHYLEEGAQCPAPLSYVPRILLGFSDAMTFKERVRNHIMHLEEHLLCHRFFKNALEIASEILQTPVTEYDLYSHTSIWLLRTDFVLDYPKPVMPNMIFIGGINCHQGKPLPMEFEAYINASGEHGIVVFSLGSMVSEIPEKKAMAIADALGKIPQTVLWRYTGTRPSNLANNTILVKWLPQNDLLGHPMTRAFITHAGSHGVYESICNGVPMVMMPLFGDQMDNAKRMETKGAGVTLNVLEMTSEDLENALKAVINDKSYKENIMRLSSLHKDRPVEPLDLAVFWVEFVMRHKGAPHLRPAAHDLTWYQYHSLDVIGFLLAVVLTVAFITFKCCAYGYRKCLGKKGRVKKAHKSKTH
Sequence of UGT1A6 (P19224 27-532): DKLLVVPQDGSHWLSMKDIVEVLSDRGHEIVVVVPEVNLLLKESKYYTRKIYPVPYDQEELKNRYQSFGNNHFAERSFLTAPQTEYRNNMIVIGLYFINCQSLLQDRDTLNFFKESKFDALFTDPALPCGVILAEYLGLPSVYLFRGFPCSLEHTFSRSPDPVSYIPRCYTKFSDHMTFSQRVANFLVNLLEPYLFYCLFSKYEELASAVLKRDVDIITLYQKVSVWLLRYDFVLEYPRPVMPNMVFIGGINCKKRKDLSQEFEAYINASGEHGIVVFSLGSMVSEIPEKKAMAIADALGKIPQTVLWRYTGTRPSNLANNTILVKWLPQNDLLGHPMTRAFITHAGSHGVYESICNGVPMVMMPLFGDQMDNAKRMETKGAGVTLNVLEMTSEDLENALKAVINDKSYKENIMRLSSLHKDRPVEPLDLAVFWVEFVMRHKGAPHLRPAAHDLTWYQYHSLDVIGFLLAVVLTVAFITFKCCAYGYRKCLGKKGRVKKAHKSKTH

Compound: Nn1nnc2ccccc21 [ABT, Aminobenzotriazole]
- Ki,u HHEPs (UGT1A1): No inhibition
- pKi (UGT1A3): 2.22
- pKi (UGT1A4): 2.60
- Ki,u HHEPs (UGT1A6): No inhibition
- pKi (UGT1A9): 2.34
- pKi (UGT2B7): 2.26
- pKi (UGT2B15): < 1.70
- inhibition of SULT1A1 (recombinant SULT1A1): No significant inhibition
- inhibition of SULT1A3 (recombinant SULT1A3): No significant inhibition
- inhibition of SULT1B1 (recombinant SULT1B1): No significant inhibition
- inhibition of SULT1C2 (recombinant SULT1C2): No significant inhibition
- inhibition of SULT1C4 (recombinant SULT1C4): No significant inhibition
- inhibition of SULT1E1 (recombinant SULT1E1): No significant inhibition
- inhibition of SULT2A1 (SULT2A1 [1]): No significant inhibition
- inhibition of SULT2B1 (recombinant SULT2B1): No significant inhibition

Compound: O=C1CC[C@H](N2Cc3cc(N4CCN(CC5CCN(c6ccc([C@@H]7c8ccc(O)cc8CC[C@@H]7c7ccccc7)cc6)CC5)CC4)ccc3C2=O)C(=O)N1 [ARV-471]
- increase in palbociclib exposure recapitulated from Clint inhibition [2]: 50%
- pIC50 (SULT2A1 [3]): < 4.46
- pIC50 (SULT2A1 [4]): < 4.46
- effect on palbociclib sulfation over the time course (palbociclib sulfation): apparent activation
- direct inhibition of CYP3A activity (CYP3A; [10]): no direct inhibition; also recorded: no direct or time‐dependent inhibition
- time‐dependent inhibition of CYP3A (CYP3A; [10]): no direct or time‐dependent inhibition
- Emax, increase in midazolam activity (CYP3A induction) (CYP3A; Hμrel, concentration and time‐dependent increase): 3.8 fold
- pEC50 (CYP3A; human, Hμrel co-culture hepatocytes, probe midazolam (1'-hydroxylation)): 6.60
- glucuronide metabolism of palbociclib ([5]; Hμrel and TruVivo, 5 μM palbociclib, 20 μM ARV‐471): completely inhibited
- inhibition of metabolic clearance accounted for by glucuronide metabolism ([5]; based on MS ionization and summed metabolite area ratios, 20 μM ARV‐471): up to 50%
- increase in palbociclib exposure (area under the curve) ([6]; co‐administration of palbociclib with ARV‐471, phase Ib): ~ 50% and 50%
- adverse event with increased palbociclib exposure ([6]; palbociclib with ARV‐471, phase Ib): grade 3/4 neutropenia

Compound: CC(=O)c1c(C)c2cnc(Nc3ccc(N4CCNCC4)cn3)nc2n(C2CCCC2)c1=O [palbociclib]
- Clint at 5 μM compared with 0.045 μM ([5]; co-culture hepatocytes, suggesting saturation of metabolic clearance): reduced
- share of palbociclib clearance by glucuronidation [8]: 25%–30%

Next, values leading:

- CYP3A4 induction Emax [7]: 2 fold
Compound: CC(=O)N1CCN(c2ccc(OCC3COC(Cn4ccnc4)(c4ccc(Cl)cc4Cl)O3)cc2)CC1 (stereo not shown) [ketoconazole]

- CYP2B6 induction (result in words) [9]: did not induce
Compound: C=C[C@H]1C[N@@]2CC[C@H]1C[C@@H]2[C@@H](O)c1ccnc2ccc(OC)cc12 [quinidine]
